Molecules are shown by their SMILES. Activity calls are given as the source filed them. The rule behind the calls is not given here.

For orientation: IC50 means the concentration that gives 50% inhibition.

Experiment [1] relates to Human immunodeficiency virus 1. Briefly: Antiviral activity against HIV-1 NL4-3 expressing VSV-G envelope infected in human 293T cells assessed as inhibition of viral replication after 48 hrs by Luciferase reporter gene assay. Type of experiment: functional, organism-based. The essentials: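 VSV-G-pseudotyped, env-deficient pNL4-3.luc.R-E- virions made by calcium phosphate cotransfection of 293 cells, then filtered. Virions quantified by p24 ELISA and diluted to 0.2 ng p24/mL. Compounds added 15 min before virus, with solvent-only blank. Luciferase in lysates read 48 h post-infection. Zidovudine served as positive control.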
On the technique in general: A reporter such as luciferase makes a cellular process visible.

For experiment [2], the target named is T1, Tyrosine-protein phosphatase non-receptor type 1 (Homo sapiens) (UniProt P18031).
T1 sequence (whole entry): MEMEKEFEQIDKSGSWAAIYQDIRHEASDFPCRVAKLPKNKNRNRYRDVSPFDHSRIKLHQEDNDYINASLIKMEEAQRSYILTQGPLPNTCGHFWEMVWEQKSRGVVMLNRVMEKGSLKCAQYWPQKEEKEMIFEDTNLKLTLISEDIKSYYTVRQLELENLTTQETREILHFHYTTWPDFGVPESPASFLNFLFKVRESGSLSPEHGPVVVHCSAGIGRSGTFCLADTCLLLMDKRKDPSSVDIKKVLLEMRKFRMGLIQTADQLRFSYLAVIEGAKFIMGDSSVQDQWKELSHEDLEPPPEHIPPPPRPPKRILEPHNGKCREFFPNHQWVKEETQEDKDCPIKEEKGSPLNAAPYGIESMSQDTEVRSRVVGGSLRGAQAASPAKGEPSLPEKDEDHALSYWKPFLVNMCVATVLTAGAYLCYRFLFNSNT
Briefly: Inhibition of GST-tagged human PTP1B.

Experiment [3] has as its system A2780. Briefly: Cytotoxicity against human A2780 cells after 4 days by MTT assay. It counts as functional, cell-based.

`C[C@@H](C/C=C/C(C)(C)OO)[C@@H]1CC[C@]2(C)C3=C(C(=O)C[C@@]12C)[C@@]1(C)CC[C@H](O)C(C)(C)[C@@H]1CC3=O`: the inhibition result in experiment [1] and in experiment [2] was “inactive” in each case. For the same molecule, the outcome in experiment [3] was inactive.
For `CC[C@H](CC[C@@H](C)[C@H]1CC[C@H]2[C@@H]3CC=C4C[C@@H](O)CC[C@]4(C)[C@H]3CC[C@]12C)C(C)C`, the outcome in experiment [1] and in experiment [3] was inactive. Besides, in experiment [2], the inhibition result is “inactive”.
As for `CC(=O)O[C@]12C[C@H](C)[C@H](O)[C@@H]1/C=C(\C)CC[C@H]1[C@@H](/C=C(\C)C2=O)C1(C)C`, the outcome in experiment [1] and in experiment [3] was inactive. In experiment [2], the inhibition result was “inactive”.
As for `CC(=O)O[C@H]1CC[C@@]2(C)[C@@H]3C[C@@H]4OC(=O)C(C)=C4C=C3CC[C@@H]2C1(C)C`, the outcome in experiment [1] and in experiment [3] was inactive. In experiment [2], the inhibition result was “inactive”.
With `CC1(C)CC[C@]2(CO)CC[C@]3(C)C(=CC[C@@H]4[C@@]5(C)CC[C@H](O)C(C)(C)[C@@H]5CC[C@]43C)[C@@H]2C1`, the outcome in experiment [1] and in experiment [3] was inactive. The inhibition entry in experiment [2] was “inactive”.
As to `CCCCCCCCCCCCCCCCCCCCCCCCCCCCCCO`, the outcome in experiment [1] and in experiment [3] was inactive. Further, the inhibition entry in experiment [2] was “inactive”.
For `C=C(C)[C@H](O)CC[C@H](C)[C@@H]1CC[C@]2(C)C3=CC[C@H]4C(C)(C)[C@@H](O)CC[C@]4(C)C3=CC[C@@]12C`, the inhibition result in experiment [1] and in experiment [2] was “inactive” each time. Further, the result in experiment [3] was inactive.
Take `C[C@H]1[C@H](C)CC[C@]2(CO)CC[C@]3(C)C(=CC[C@@H]4[C@@]5(C)CC[C@H](O)C(C)(C)[C@@H]5CC[C@]43C)[C@H]12`: the outcome in experiment [1] and in experiment [3] was inactive. The inhibition entry in experiment [2] was “inactive”.
With `CCCCCCCCCC/C=C\CCCCCC(=O)OC(CO)CO`, the outcome in experiment [1] and in experiment [3] was inactive. The inhibition entry in experiment [2] is “inactive”.
Turning to `C=C(C)[C@@H](CC[C@H](C)[C@@H]1CC[C@]2(C)C3=C(CC[C@@]12C)[C@@]1(C)CC[C@H](O)C(C)(C)[C@@H]1CC3=O)OO`, the inhibition result in experiment [1] and in experiment [2] was “inactive” in each case. Further, the result in experiment [3] was inactive.
Turning to `COc1cc2ccc(=O)oc2cc1O`, the result in experiment [1] and in experiment [3] was inactive. In experiment [2], the inhibition result was “inactive”.
As for `CC1=C2C=C3CC[C@@H]4C(C)(C)[C@@H](O)CC[C@@]4(C)[C@@H]3C[C@H]2OC1=O`, the outcome in experiment [1] and in experiment [3] was inactive. In experiment [2], the inhibition entry was “inactive”.
Take `C=C(C)[C@H](O)CC[C@H](C)[C@@H]1CC[C@]2(C)C3=C(CC[C@@]12C)[C@@]1(C)CC[C@H](O)C(C)(C)[C@@H]1CC3`: the inhibition entry in experiment [1] and in experiment [2] was “inactive” in each case. Besides, in experiment [3], the outcome was inactive.
In the case of `C/C1=C\[C@@H]2[C@H](CC[C@@]3(C)O[C@@H]3[C@H]3[C@@H](O)[C@@H](C)C[C@]3(OC(=O)c3ccccc3)C1=O)C2(C)C`, the outcome in experiment [1] and in experiment [3] was inactive. Besides, in experiment [2], the inhibition result is “inactive”.
As for `C[C@@H](C/C=C/C(C)(C)OO)[C@@H]1CC[C@]2(C)C3=C(CC[C@@]12C)[C@@]1(C)CC[C@H](O)C(C)(C)[C@@H]1CC3=O`, the inhibition result in experiment [1] and in experiment [2] was “inactive” throughout. In experiment [3], the result was inactive.
Turning to `O=C(O)/C=C/c1ccccc1`, the result in experiment [1] and in experiment [3] was inactive. The inhibition entry in experiment [2] is “inactive”.
Take `CC1=C2C=C3CC[C@@H]4C(C)(C)[C@H](O)CC[C@@]4(C)[C@@H]3C[C@H]2OC1=O`: the outcome in experiment [1] and in experiment [3] was inactive. In experiment [2], the inhibition entry was “inactive”.
In the case of `COc1ccc(C(=O)OCCc2ccc(O)cc2)cc1`, the result in experiment [1] and in experiment [3] was inactive. Further, the inhibition entry in experiment [2] was “inactive”.
In the case of `CCCCC/C=C/C=C\C(=O)O[C@H]1C(C)=C[C@]23C(=O)[C@@H](C=C(COC(C)=O)[C@@H](O)[C@]12O)[C@H]1[C@@H](C[C@H]3C)C1(C)C`, the outcome in experiment [1] and in experiment [3] was inactive. The inhibition entry in experiment [2] is “inactive”.
In the case of `C/C1=C\[C@@H]2[C@H](CC[C@@]3(C)O[C@@H]3[C@H]3[C@@H](O)[C@@H](C)C[C@]3(OC(=O)/C=C/c3ccccc3)C1=O)C2(C)C` [JOLKINOL B], in experiment [1] (Human immunodeficiency virus 1, NL4-3, HEK-293T), the IC50 is 12.6 µM. For the same molecule, the inhibition result in experiment [2] is “inactive”. The outcome in experiment [3] was inactive.
With `C=C(C)[C@@H]1CC[C@]2(CO)CC[C@]3(C)[C@H](CC[C@@H]4[C@@]5(C)CC[C@H](O)C(C)(C)[C@@H]5CC[C@]43C)[C@@H]12` [BETULIN], the outcome in experiment [1] was inactive. In addition, the inhibition result in experiment [2] is “inactive”. In addition, the IC50 in experiment [3] (A2780, 96 h) was 6.1 µM.
As for `C=C(C)[C@H](CC[C@H](C)[C@@H]1CC[C@]2(C)C3=C(CC[C@@]12C)[C@@]1(C)CC[C@H](O)C(C)(C)[C@@H]1CC3=O)OO`, the inhibition entry in experiment [1] and in experiment [2] was “inactive” throughout. Besides, in experiment [3], the outcome was inactive.
As for `CC1=C2C=C3CC[C@@H]4C(C)(C)C(=O)CC[C@@]4(C)[C@@H]3C[C@H]2OC1=O`, the outcome in experiment [1] and in experiment [3] was inactive. The inhibition entry in experiment [2] was “inactive”.
As for `CCCCCCCCCCCCCCCC(=O)OCC(O)CO` (stereo not given), the result in experiment [1] and in experiment [3] was inactive. Also, in experiment [2], the inhibition result was “inactive”.
Take `C=C(C)[C@H](CC[C@@H](C)[C@@H]1CC[C@]2(C)C3=C(CC[C@@]12C)[C@@]1(C)CC[C@H](O)C(C)(C)[C@@H]1CC3=O)OO`: the inhibition result in experiment [1] and in experiment [2] was “inactive” each time. In addition, the outcome in experiment [3] was inactive.

These data come from ChEMBL document CHEMBL1154243, “Chemical Constituents of the Roots of Euphorbia micractina” (J Nat Prod, 2009).
